Results published in PMC2729716 (Biochemistry, 2009).
Where no end group is shown, it is not given here.

Experiments:
[1] = Zinc-induced aggregation by light scattering; assay type: physicochemical; details: 15 µM peptide, 1 molar equivalent Zn2+, 200 mM MOPS pH 7.4, 80 mM NaCl, 1.8 mM TCEP, 20 °C, 200 s
Outline: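 Wild-type and mutant peptides handled anaerobically in TCEP buffers; concentration set by A280 in 6M guanidine hydrochloride. Zn(NO3)2 hand-mixed into sample in a Peltier-held cuvette. Light scattering followed over time on a single-photon counting fluorometer; single exponential functions fitted to intensity versus time.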

[2] = test system: HIV Vif; details: micromolar levels of chelator; cited from earlier work
[3] = test system: GST-Cul5 (human Cul5 amino acids 1–384); experiment: HCCHp pull-down by GST-Cul5; assay type: binding; details: GST control, 40 µM Zn(NO3)2 vs no zinc
Outline: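 GST-Cul5 (human Cul5 residues 1–384, from E. coli) immobilised on glutathione resin, 10 min at 4 °C, in 50 mM HEPES pH 7.4, 150 mM NaCl, 200 µM TCEP; 20 µM peptide added for 10 min; split, ±40 µM Zn(NO3)2 for 10 min; six washes; SDS-PAGE, SYPRO Ruby stain; bands normalised to a 27-kDa marker and quantified against peptide and GST-Cul5 standard curves.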

Compound	Total change in scattered light intensity, rank order of peptides [1]	Effect of chelator on Cul5 recruitment and APOBEC3G degradation [2]	Change in amount of HCCHp bound to GST when zinc was included [3]
ELADQLIHLYYFDCFSDSAIRKALLGAIVSPRCEYQAGHNKV (cysteines drawn unpaired) [H127A]	H108A < H139A < H127A < wild type < C114S < C114/133S < C133S		
c1ccc(CN(CCN(Cc2ccccn2)Cc2ccccn2)Cc2ccccn2)nc1 [N,N,N′,N′-tetrakis-(2-pyridylmethyl) ethylenediamine]		inhibits Cul5 recruitment and APOBEC3G degradation	
ELADQLIHLYYFDCFSDSAIRKALLGHIVSPRSEYQAGHNKV [C133S]	H108A < H139A < H127A < wild type < C114S < C114/133S < C133S		
ELADQLIHLYYFDSFSDSAIRKALLGHIVSPRCEYQAGHNKV [C114S]	H108A < H139A < H127A < wild type < C114S < C114/133S < C133S		
ELADQLIHLYYFDCFSDSAIRKALLGHIVSPRCEYQAGANKV (cysteines drawn unpaired) [H139A]	H108A < H139A < H127A < wild type < C114S < C114/133S < C133S		
ELADQLIHLYYFDCFSDSAIRKALLGHIVSPRCEYQAGHNKV (cysteines drawn unpaired) [HCCHp]	H108A < H139A < H127A < wild type < C114S < C114/133S < C133S		did not increase significantly
ELADQLIALYYFDCFSDSAIRKALLGHIVSPRCEYQAGHNKV (cysteines drawn unpaired) [H108A]	H108A < H139A < H127A < wild type < C114S < C114/133S < C133S		
